Test results published in ChEMBL document CHEMBL3826882, “Discovery of 1-((2R,4aR,6R,7R,7aR)-2-Isopropoxy-2-oxidodihydro-4H,6H-spiro[furo[3,2-d][1,3,2]dioxaphosphinine-7,2'-oxetan]-6-yl)pyrimidine-2,4(1H,3H)-dione (JNJ-54257099), a 3'-5'-Cyclic Phosphate Ester Prodrug of 2'-Deoxy-2'-Spirooxetane Uridine Triphosphate Useful for HCV Inhibition” (J Med Chem, 2016).

Key:
[1] = Prodrug conversion in dog primary hepatocytes assessed as 2'-deoxy-2'-spirooxetane uridine triphosphate level per million cells at 62.5 uM after 4 hrs using radiolabelled compound by LC-MS/MS analysis; assay type: ADME, cell-based, Canis lupus familiaris, Hepatocyte
Outline: (§1)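 Study A: fresh primary hepatocyte cultures from mouse, rat, dog and human incubated with tritiated prodrug at 2 or 62.5 µM for 4 or 24 h. Triphosphate in cell lysates reported as pmol/million hepatocytes. Duplicate or single measurements.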

[2] = system: Hepatocyte; test: Prodrug conversion in rat primary hepatocytes assessed as 2'-deoxy-2'-spirooxetane uridine triphosphate level per million cells at 62.5 uM after 4 hrs using radiolabelled compound by LC-MS/MS analysis; assay type: ADME, cell-based; outline: as §1
[3] = system: Hepatocyte; test: Stability in rat primary hepatocytes assessed as parent compound level at 2 to 62.5 uM after 24 hrs using radiolabeled compound by LC-MS/MS analysis; assay type: ADME, cell-based
Outline: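 Study A: rat primary cultured hepatocytes incubated with 5'-[3H]-labelled prodrug at 2 and 62.5 µM for 4 and 24h; cell lysates profiled by LC with radioactivity detection. Cyclic monophosphate co-eluted with parent and was assessed separately by LC/MS/MS. Duplicate or single measurements.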

[4] = Drug metabolism in dog primary hepatocyte supernatant assessed as 1-[(4aR,6R,7R,7aR)-2-hydroxy-2-oxidodihydro-4H-spiro[furo[3,2-d][1,3,2]dioxaphosphinine-7,2'-oxetan]-6-yl]pyrimidine-2,4(1H,3H)-dione formation at 2 to 62.5 uM after 4 to 24 hrs using radiolabelled compound by HPLC analysis; assay type: ADME, cell-based, Canis lupus familiaris; conditions: hepatocytes
Outline: (§2)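 Study A: primary cultured hepatocytes (mouse, rat, dog, human) incubated with 2 or 62.5 µM 5'-[3H]-labelled prodrug for 4 and 24 h. Cell lysates were analysed for triphosphate. Supernatants were protein-precipitated and profiled by HPLC with radioactivity detection. Cyclic monophosphate was also assessed by LC/MS/MS.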

[5] = Drug metabolism in dog primary hepatocytes assessed as ((4R,5R,7R,8R)-5-(2,4-dioxo-3,4-dihydropyrimidin-1(2H)-yl)-8-hydroxy-1,6-dioxaspiro[3.4]octan-7-yl)methyl dihydrogen phosphate formation at 2 to 62.5 uM after 4 hrs using radiolabeled compound by LC-MS/MS analysis; assay type: ADME, cell-based, Canis lupus familiaris, Hepatocyte; outline: as §2
[6] = system: Hepatocyte; test: Drug metabolism in mouse primary hepatocyte supernatant assessed as 1-[(4aR,6R,7R,7aR)-2-hydroxy-2-oxidodihydro-4H-spiro[furo[3,2-d][1,3,2]dioxaphosphinine-7,2'-oxetan]-6-yl]pyrimidine-2,4(1H,3H)-dione formation at 2 to 62.5 uM after 4 to 24 hrs using radiolabelled compound by HPLC analysis; assay type: ADME, cell-based; conditions: hepatocytes
Outline: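 Fresh primary hepatocyte cultures incubated with tritiated prodrug (5'-[3H]) at 2 and 62.5 µM for 4 and 24 h. Supernatants taken after protein precipitation and profiled by HPLC with radioactivity detection. Cell lysates profiled for metabolites by radio-LC. Cyclic monophosphate also measured by LC/MS/MS.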

[7] = Drug metabolism in dog primary hepatocytes assessed as 1-[(4aR,6R,7R,7aR)-2-hydroxy-2-oxidodihydro-4H-spiro[furo[3,2-d][1,3,2]dioxaphosphinine-7,2'-oxetan]-6-yl]pyrimidine-2,4(1H,3H)-dione formation at 2 to 62.5 uM after 4 hrs using radiolabelled compound by LC-MS/MS analysis; assay type: ADME, cell-based, Canis lupus familiaris, Hepatocyte; outline: as §2
[8] = system: Hepatocyte; test: Prodrug conversion in mouse primary hepatocytes assessed as 2'-deoxy-2'-spirooxetane uridine triphosphate level per million cells at 62.5 uM after 4 hrs using radiolabelled compound by LC-MS/MS analysis; assay type: ADME, cell-based; outline: as §1
[9] = system: Hepatocyte; test: Prodrug conversion in rat cryopreserved hepatocytes assessed as 2'-deoxy-2'-spirooxetane uridine triphosphate level per million cells at 10 uM after 24 hrs by LC-MS/MS analysis; assay type: ADME, cell-based
Outline: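 Plated cryopreserved hepatocytes (study B) incubated with 10 µM unlabeled prodrug for 2, 8 or 24 h. Triphosphate measured in cell lysates and expressed as pmol/million hepatocytes. Quantification limit 2 ng/10^6 cells.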

[10] = system: Hepatocyte; test: Prodrug conversion in human primary hepatocytes assessed as 2'-deoxy-2'-spirooxetane uridine triphosphate formation measured at 48 to 96 hrs by LC-MS/MS analysis; assay type: ADME, cell-based
Outline: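 Hepatocyte primary cultures followed over time for triphosphate formation in cell lysates: rat and mouse up to 24 h, human up to 96 h.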

[11] = system: Liver; test: Tmax in mouse liver assessed as 2'-deoxy-2'-spirooxetane uridine triphosphate at 50 mg/kg, po; assay type: ADME, organism-based; conditions: in vivo
Outline: (§3)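 Single oral dose of 50 mg/kg formulated in 20% HP-β-cyclodextrin. Prodrug and its triphosphate were measured in plasma and liver (ng/mL or ng/g) over time, and Cmax, tmax, AUC, tlast and t1/2 were derived. For some analytes, data from two independent studies are reported.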

[12] = system: Hepatitis C virus; test: Antiviral activity against HCV genotype 3a infected in homozygous cDNA-uPA chimeric SCID mouse bearing humanized hepatocytes assessed as change in HCV RNA level in serum at 200 mg/kg, po bid administered through gavage for 7 days by RT-PCR method; assay type: functional, Hepacivirus hominis, Hepatocyte
Outline: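 Male chimeric SCID cDNA-uPA+/+ mice with human hepatocyte liver (≥70% replacement by blood human albumin) and serum HCV RNA >1.0×10^6 copies/mL the week before dosing. Oral gavage for 7 days in 20% HP-β-CD, 50-200 mg/kg QD or BID. Serum sampled pre-dose on days 1, 2, 3, 5 and 7. Real-time PCR; mean change in log10 copies/mL, day 7 vs day 1 pre-dose.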

[13] = system: Hepatocyte; test: Prodrug conversion in human hepatocytes assessed as 2'-deoxy-2'-spirooxetane uridine triphosphate formation in presence of CYP3A4 inhibitor ketoconazole by LC-MS/MS analysis; assay type: ADME, cell-based
[14] = system: Plasma; test: Tlast in mouse plasma at 50 mg/kg, po; assay type: ADME, organism-based; conditions: in vivo; outline: as §3
[15] = system: Liver; test: Cmax in rat liver assessed as 2'-deoxy-2'-spirooxetane uridine triphosphate at 50 mg/kg, po; assay type: ADME, organism-based; design: dose 50 mg/kg, route oral; conditions: in vivo
[16] = system: Hepatocyte; test: Drug metabolism in human hepatocytes assessed as ((4R,5R,7R,8R)-5-(2,4-dioxo-3,4-dihydropyrimidin-1(2H)-yl)-8-hydroxy-1,6-dioxaspiro[3.4]octan-7-yl)methyl dihydrogen phosphate formation in presence of CYP3A4 inhibitor ketoconazole by LC-MS/MS analysis; assay type: ADME, cell-based
[17] = system: Liver; test: AUC (0 to infinity) in mouse liver assessed as 2'-deoxy-2'-spirooxetane uridine triphosphate at 50 mg/kg, po; assay type: ADME, organism-based; design: dose 50 mg/kg, time infinity, route oral; conditions: in vivo
Outline: (§4)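 Oral dose 50 mg/kg, formulated in 20% HP-β-cyclodextrin. Prodrug and triphosphate were measured in plasma and liver (ng/mL or ng/g). Parameters derived were Cmax, tmax, AUC0-last, AUC0-inf and t1/2. Some prodrug data come from two independent studies.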

[18] = target: Cytochrome P450 3A4 (Homo sapiens, UniProt P08684); test: Drug metabolism in baculovirus infected insect cell microsomes expressing human CYP3A4 assessed as CYP3A4-mediated intrinsic clearance per pmol CYP3A4 at 22.7 uM; assay type: ADME; conditions: recombinant enzyme
Outline: (§5)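 Incubation at 22.7 µM with human CYP3A4 supersomes. Intrinsic clearance (µL/min.pmol P450) and half-life (min) were determined.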

[19] = system: Liver; test: AUC (0 to infinity) in mouse liver at 50 mg/kg, po; assay type: ADME, organism-based; design: dose 50 mg/kg, route oral, time infinity; conditions: in vivo; outline: as §4
[20] = target: CYP3A4 (Homo sapiens, UniProt P08684); test: Drug metabolism in baculovirus infected insect cell microsomes expressing human CYP3A4 assessed as CYP3A4-mediated half life at 22.7 uM; assay type: ADME; outline: as §5
[21] = system: Hepatocyte; test: Prodrug conversion in human hepatocytes assessed as 2'-deoxy-2'-spirooxetane uridine triphosphate formation in presence of pan-CYP inhibitor 1-ABT by LC-MS/MS analysis; assay type: ADME, cell-based

Chain of Cytochrome P450 3A4 (P08684 whole entry): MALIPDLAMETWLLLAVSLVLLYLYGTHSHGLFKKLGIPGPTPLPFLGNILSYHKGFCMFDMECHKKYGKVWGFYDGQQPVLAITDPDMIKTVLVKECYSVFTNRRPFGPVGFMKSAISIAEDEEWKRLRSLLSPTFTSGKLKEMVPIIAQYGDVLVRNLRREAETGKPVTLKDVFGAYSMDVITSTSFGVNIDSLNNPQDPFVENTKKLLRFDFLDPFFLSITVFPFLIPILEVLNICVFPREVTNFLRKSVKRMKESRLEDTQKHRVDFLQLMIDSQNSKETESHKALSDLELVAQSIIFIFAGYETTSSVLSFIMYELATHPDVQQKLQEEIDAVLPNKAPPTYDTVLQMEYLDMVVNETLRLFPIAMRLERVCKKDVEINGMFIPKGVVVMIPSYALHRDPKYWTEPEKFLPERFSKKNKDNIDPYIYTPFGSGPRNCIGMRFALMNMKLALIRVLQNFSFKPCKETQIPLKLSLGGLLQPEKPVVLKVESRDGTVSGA
Chain of CYP3A4 (P08684 whole entry): as above

In the case of `[3H]C1O[P@](=O)(OC(C)C)O[C@@H]2[C@@H]1O[C@@H](n1ccc(=O)[nH]c1=O)[C@@]21CCO1` (stereo partly specified), the Drug metabolism [1] is reported as 0.035 pmol, the Drug metabolism [2] is reported as 0.45 pmol and the Stability [3] is reported as “Stable”. For the same molecule, the Drug metabolism [4] was “metabolite_detected”, the Drug metabolism [5] was “metabolite_detected” and the Drug metabolism [6] was “metabolite_detected”. For the same molecule, the Drug metabolism [7] was “metabolite_detected” and the Drug metabolism [8] was 0.12 pmol.

For `CC(C)O[P@@]1(=O)OC[C@H]2O[C@@H](n3ccc(=O)[nH]c3=O)[C@@]3(CCO3)[C@@H]2O1`, the Drug metabolism [9] was 0.231 pmol, the Drug metabolism [10] was “metabolite_detected” and the Tmax [11] was 2 h. For the same molecule, the Activity [12] was -1.58, the Drug metabolism [13] was “metabolite_notdetected” and the Tlast [14] was 24 h. The Cmax [15] was 73500 ng/g, the Drug metabolism [16] was “metabolite_notdetected” and the AUC [17] was 129396 ng·h/g. It also gave a CL [18] of 0.058 µL/min, an AUC [19] of 1706 ng·h/g and a half-life at 22.7 µM [20] of 2.18 h. For the same molecule, the Drug metabolism [21] was “metabolite_notdetected”.
